Data taken from ChEMBL document CHEMBL4251655 (Eur J Med Chem, 2018).
Activity calls are given as the source filed them. The calls are words filed in the database; no cut-off is given here.

Molecular target: T1, Mitogen-activated protein kinase kinase kinase 5 (Homo sapiens) (UniProt Q99683)
T1 sequence (whole entry): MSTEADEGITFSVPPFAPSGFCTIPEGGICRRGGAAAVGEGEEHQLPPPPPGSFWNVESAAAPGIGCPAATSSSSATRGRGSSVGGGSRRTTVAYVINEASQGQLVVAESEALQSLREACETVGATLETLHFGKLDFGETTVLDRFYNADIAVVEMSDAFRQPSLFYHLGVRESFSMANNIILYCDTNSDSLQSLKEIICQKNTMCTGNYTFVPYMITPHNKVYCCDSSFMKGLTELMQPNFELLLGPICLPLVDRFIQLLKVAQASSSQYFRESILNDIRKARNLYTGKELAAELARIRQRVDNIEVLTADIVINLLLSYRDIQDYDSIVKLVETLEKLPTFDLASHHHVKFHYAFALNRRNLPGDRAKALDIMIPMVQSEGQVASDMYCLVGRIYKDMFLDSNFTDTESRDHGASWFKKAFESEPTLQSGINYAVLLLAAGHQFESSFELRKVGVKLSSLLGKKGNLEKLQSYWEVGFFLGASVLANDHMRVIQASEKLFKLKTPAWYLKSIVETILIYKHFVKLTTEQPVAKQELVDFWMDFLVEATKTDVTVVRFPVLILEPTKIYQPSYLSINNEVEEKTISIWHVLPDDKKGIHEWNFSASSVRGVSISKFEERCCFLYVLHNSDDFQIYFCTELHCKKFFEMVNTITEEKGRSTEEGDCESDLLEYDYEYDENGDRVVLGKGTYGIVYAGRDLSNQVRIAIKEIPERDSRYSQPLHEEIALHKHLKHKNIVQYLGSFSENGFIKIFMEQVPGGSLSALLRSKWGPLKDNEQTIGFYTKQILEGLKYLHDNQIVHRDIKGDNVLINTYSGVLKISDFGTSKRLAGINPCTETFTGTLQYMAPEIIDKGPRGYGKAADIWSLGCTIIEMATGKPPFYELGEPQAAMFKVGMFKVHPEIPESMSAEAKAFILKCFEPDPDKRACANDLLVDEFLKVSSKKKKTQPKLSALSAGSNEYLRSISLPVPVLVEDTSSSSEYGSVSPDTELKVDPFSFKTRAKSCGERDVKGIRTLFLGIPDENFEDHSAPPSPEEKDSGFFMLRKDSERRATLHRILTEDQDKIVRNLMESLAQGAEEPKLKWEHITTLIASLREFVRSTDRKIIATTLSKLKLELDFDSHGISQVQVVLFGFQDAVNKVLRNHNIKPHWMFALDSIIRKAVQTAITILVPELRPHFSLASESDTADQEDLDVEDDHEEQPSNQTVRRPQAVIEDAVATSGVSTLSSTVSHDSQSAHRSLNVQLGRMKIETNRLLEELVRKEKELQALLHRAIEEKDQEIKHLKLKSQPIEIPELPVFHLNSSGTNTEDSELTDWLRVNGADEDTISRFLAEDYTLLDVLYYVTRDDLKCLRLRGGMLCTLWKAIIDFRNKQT
Test: Inhibition of recombinant full length human ASK1 expressed in HEK293/AP1-Luc cells assessed as reduction in autophosphorylation at Thr-838 residue at 10 uM after 30 mins by Western blot analysis
Format: cell-based
Procedure, shortened: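 Stable HEK293/AP-1luc pools expressing wild-type or K709R full-length human ASK1 (or parental cells) plated in DMEM with 10% FBS, Geneticin and puromycin. Next day, washed in serum-free medium, then treated with 10 μM compound (final) at 37 °C for 30 min. Cells lysed in M-PER with protease/phosphatase inhibitors; protein by BCA; Western blot for ASK1, phospho-Thr838 ASK1 and α-tubulin.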

inhibition: Active
SMILES: COc1ccc(S(C)(=O)=O)cc1C(=O)Nc1cccc(-c2nncn2C(C)C)n1
